Data set [1] is described as follows: Cytotoxicity against human RBC assessed as hemolysis after 1 hr by microplate reader method. The format is cell-based, Erythrocyte. To be noted: red blood cells (RBC). The gist of the method: (§1)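 Washed RBCs from EDTA blood of healthy donors mixed 1:1 with compound in PBS (100 to 6.25 μM), 1 h at 37 °C, then centrifuged. Supernatant absorbance at 550 nm, reference 620 nm; % hemolysis = (A − A0)/(Amax − A0) × 100, PBS background, water as 100%. Triplicates.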

Data set [2] is described as follows: Cytotoxicity against human RBC assessed as hemolysis at 100 uM after 1 hr by microplate reader method. Format: cell-based, Erythrocyte. To be noted: red blood cells (RBC), read-out: Activity. The gist of the method: as §1
For data set [3], the system named is Leishmania infantum. As to the kind of experiment: Antileishmanial activity against Leishmania infantum A1 amastigotes infected in human THP1 cells assessed as reduction in intracellular parasite load after 48 hrs by Giemsa staining. The format is functional, organism-based. The settings on record: A1, THP-1, 48 h. The gist of the method: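 THP-1 differentiated with 1 μM retinoic acid for 72 h, then infected overnight with L. infantum promastigotes at 8:1 parasite/cell, 37 °C/5% CO2. Free parasites removed over Histopaque 1077; cells at 4 × 10^5/mL exposed to compound 48 h at 37 °C/5% CO2. Infected cells counted microscopically after Giemsa staining; IC50 ± σ by sigmoidal regression, three independent experiments.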

Data set [4] in a line: Cytotoxicity against human THP1 cells after 48 hrs by propidium iodide and SYBR14 satining-base flow cytometry. Format: cell-based. To be noted: THP-1 cells. The gist of the method:
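THP-1 cells at 1×10^6 cells/mL treated with compound (50 to 1.56 μM); stained with 12 μM PI and 100 nM SYBR-14 and live/dead ratio read by flow cytometry (488 nm laser; 545 and 645 nm emission). Incubation time given as 72 h in methods, 48 h in figure legend. Triplicates; CC50 derived from dose–response.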

The nature of data set [5]: Aqueous solubility in water by UV spectrophotometry. The settings on record: buffer.
Data set [6] is described as follows: Ratio of miltefosine HC50 to compound HC50 for human RBC. Format: cell-based, Erythrocyte. To be noted: red blood cells (RBC), read-out: Ratio IC50.
The test system of data set [7] is Leishmania infantum. As to the kind of experiment: Ratio of miltefosine IC50 to compound IC50 for Leishmania infantum A1 amastigotes infected in human THP1 cells. The format is functional, THP-1.
Data set [8] has as its system Leishmania infantum. As to the kind of experiment: Antileishmanial activity against Leishmania infantum MHOM/TN/80/IPT1/LEM 235 promastigotes after 72 hrs by propidium iodide and SYBR14 satining-base flow cytometry. Format: functional, organism-based. To be noted: MHOM/TN/80/IPT1/LEM 235, 72 h. The method in brief: (§2)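 Promastigotes grown in RPMI 1640 with 10% FCS, L-glutamine and antibiotics at 26 °C; seeded at 1×10^6 cells/mL with compound (DMSO/ethanol 50:50 stock, 2-fold dilutions 100 to 0.8 μM in medium) at 26 °C for 72 h. Stained with 12 μM PI and 100 nM SYBR-14 in HEPES-buffered saline with 10% BSA; live/dead read by flow cytometry. IC50 ± σ by sigmoidal regression, three independent experiments.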
A general note: A flow cytometer gives signals particle by particle.

In data set [9] the test system is Leishmania donovani. As to the kind of experiment: Antileishmanial activity against Leishmania donovani MHOM/IN/80/DD8/LEM 703 promastigotes after 72 hrs by propidium iodide and SYBR14 satining-base flow cytometry. Format: functional, organism-based. The settings on record: MHOM/IN/80/DD8/LEM 703, 72 h. The gist of the method: as §2

The term HC50 denotes the concentration giving 50% haemolysis. What is called IC50 is the concentration that gives 50% inhibition. As a reminder, the CC50 is the concentration that lowers cell viability or growth by half. With `O=[N+]([O-])c1cc(C(F)(F)F)cc([N+](=O)[O-])c1Nc1cccc(O)c1`, the HC50 at 1 h in [1] is over 100 µM. In addition, the hemolysis at 1 h, 100 µM in data set [2] is 1.4%. The IC50 in [3] was found to be 2.2 µM. This molecule came in with a CC50 at 48 h in data set [4] of 35 µM. In [5], the solubility is recorded as 9.5 ppm. The selectivity ratio in data set [6] turned out to be 2.
In the case of `O=[N+]([O-])c1cc(C(F)(F)F)cc([N+](=O)[O-])c1Nc1ccccc1O`, the HC50 at 1 h in data set [1] is over 100 µM. Also, in data set [2], the hemolysis at 1 h, 100 µM stood at 1.2%. Moreover, the IC50 in data set [3] is 1.1 µM. The molecule further came in with a CC50 at 48 h in [4] of over 50 µM. For the same molecule, the “Ratio IC50” value in data set [7] is 2.5. In data set [5], the solubility was 20 ppm. In [6], the selectivity ratio came to 2.
Take `CN(C)c1c([N+](=O)[O-])cc(C(F)(F)F)cc1[N+](=O)[O-]`: the HC50 at 1 h in data set [1] was over 100 µM. For the same molecule, the IC50 is over 100 µM in data set [8], 7.3 µM in data set [3] and over 100 µM in data set [9]. In data set [2], the hemolysis at 1 h, 100 µM came to 0%. The same molecule registered a CC50 at 48 h in [4] of over 50 µM. Besides, in data set [5], the solubility is 4.6 ppm. In addition, the selectivity ratio in data set [6] amounted to 2.
Turning to `CCCCCN(CCO)c1c([N+](=O)[O-])cc(C(F)(F)F)cc1[N+](=O)[O-]`, in [1], the HC50 at 1 h is over 100 µM. The hemolysis at 1 h, 100 µM in [2] was 0.8%. Moreover, in [3], the IC50 was over 50 µM. The CC50 at 48 h in data set [4] is over 50 µM. Besides, in data set [5], the solubility is given as 6 ppm. In addition, the selectivity ratio in [6] was determined as 2.
For `CCCCCCN(CCO)c1c([N+](=O)[O-])cc(C(F)(F)F)cc1[N+](=O)[O-]`, the HC50 at 1 h in data set [1] is over 100 µM. Besides, the hemolysis at 1 h, 100 µM in data set [2] turned out to be 0.7%. Besides, in [3], the IC50 was over 50 µM. The molecule further showed a CC50 at 48 h in data set [4] of 10 µM. Moreover, the solubility in data set [5] was determined as 5.7 ppm. For the same molecule, the selectivity ratio in data set [6] came to 2.
As for `CCCN(CCO)c1c([N+](=O)[O-])cc(C(F)(F)F)cc1[N+](=O)[O-]`, the HC50 at 1 h in data set [1] is over 100 µM. Also, the results for the half-inhibitory concentration (IC50) in data set [8], in data set [3] and in data set [9] were over 100 µM, over 50 µM and over 100 µM, respectively. Also, the hemolysis at 1 h, 100 µM in data set [2] was 0.2%. Besides, in [4], the CC50 at 48 h is over 50 µM. In data set [5], this molecule registered a solubility of 72.3 ppm. Also, the selectivity ratio in data set [6] is 2.
As to `O=[N+]([O-])c1cc(C(F)(F)F)cc([N+](=O)[O-])c1N1CCOCC1`, the HC50 at 1 h in data set [1] was over 100 µM. In addition, the IC50 in [8] is over 100 µM; in data set [3], 0.5 µM; in data set [9], over 100 µM. Further, the hemolysis at 1 h, 100 µM in data set [2] was determined as 0.3%. Also, the CC50 at 48 h in [4] was over 50 µM. The Ratio IC50 in data set [7] was 5. This molecule also had a solubility in data set [5] of 18.6 ppm. The selectivity ratio in data set [6] is 2.
As for `CCCCN(CCO)c1c([N+](=O)[O-])cc(C(F)(F)F)cc1[N+](=O)[O-]`, in data set [1], the HC50 at 1 h is over 100 µM. Besides, the IC50 in [8] is over 100 µM; in [3], 1.2 µM; in [9], over 100 µM. For the same molecule, in data set [2], the hemolysis at 1 h, 100 µM was determined as 0.5%. Also, the CC50 at 48 h in data set [4] was over 50 µM. The “Ratio IC50” value in data set [7] is 2.5. Further, in data set [5], the solubility is given as 22.6 ppm. In addition, in data set [6], the selectivity ratio was 2.
Consider `O=[N+]([O-])c1cc(C(F)(F)F)cc([N+](=O)[O-])c1N1CCCCC1`, for which the HC50 at 1 h in [1] was over 100 µM. For the same molecule, the hemolysis at 1 h, 100 µM in [2] turned out to be 1.2%. In addition, in data set [3], the IC50 is over 50 µM. This molecule yielded a CC50 at 48 h in data set [4] of over 50 µM. The solubility in data set [5] amounted to 0.8 ppm. Further, the selectivity ratio in data set [6] was found to be 2.
For `CCN(CCO)c1c([N+](=O)[O-])cc(C(F)(F)F)cc1[N+](=O)[O-]`, in data set [1], the HC50 at 1 h is over 100 µM. Besides, the results for the IC50 in data set [8], in [3] and in [9] were over 100 µM, over 50 µM and over 100 µM, respectively. Moreover, the hemolysis at 1 h, 100 µM in data set [2] was found to be 0.4%. Besides, the CC50 at 48 h in data set [4] is over 50 µM. The solubility in [5] came out at 157.4 ppm. In [6], the selectivity ratio was 2.
For `O=[N+]([O-])c1cc(C(F)(F)F)cc([N+](=O)[O-])c1Nc1ccc(O)cc1`, the HC50 at 1 h in data set [1] is over 100 µM. Also, the results for the IC50 in data set [8], in data set [3] and in data set [9] were 2.2 µM, 1.8 µM and 0.6 µM, respectively. The hemolysis at 1 h, 100 µM in data set [2] came to 1.4%. This molecule also yielded a CC50 at 48 h in data set [4] of 40 µM. For the same molecule, the solubility in data set [5] was 11.4 ppm. The selectivity ratio in [6] turned out to be 2.
For `O=[N+]([O-])c1cc(C(F)(F)F)cc([N+](=O)[O-])c1NC1CCCCC1`, the HC50 at 1 h in data set [1] was over 100 µM. Also, the hemolysis at 1 h, 100 µM in data set [2] was 1.1%. In [3], the concentration for half-maximal inhibition (IC50) came out at 9.1 µM. In data set [4], the CC50 at 48 h is over 50 µM. For the same molecule, the solubility in data set [5] is recorded as 0.1 ppm. Besides, the selectivity ratio in data set [6] was 2.
For `CCCCCCCCCCCCCCCCOP(=O)([O-])OCC[N+](C)(C)C` [MILTEFOSINE], the HC50 at 1 h in data set [1] was 38.3 µM. Moreover, the half-inhibitory concentration (IC50) in data set [3] was 2.7 µM. This molecule registered a CC50 at 48 h in data set [4] of 28.6 µM.
Turning to `CCCN(CCC)c1c([N+](=O)[O-])cc(C(F)(F)F)cc1[N+](=O)[O-]` [TRIFLURALIN], the HC50 at 1 h in data set [1] is over 100 µM. Also, the IC50 in data set [8] was over 100 µM; in [3] it was over 50 µM; in [9] it was over 100 µM. In addition, the hemolysis at 1 h, 100 µM in data set [2] was 1.3%. For the same molecule, the CC50 at 48 h in [4] is over 50 µM. This molecule also returned a solubility in [5] of 0.5 ppm. In addition, the selectivity ratio in [6] turned out to be 2.

The values above are taken from ChEMBL document CHEMBL1157671, “Synthesis and biological evaluation of trifluralin analogues as antileishmanial agents” (Bioorg Med Chem, 2010).
